ChEMBL document CHEMBL4020823, “Highly Selective, Potent, and Oral mTOR Inhibitor for Treatment of Cancer as Autophagy Inducer” (J Med Chem, 2018)
Activity calls are given as the source filed them. No cut-off for these calls is given here.

Experiments:
[1] = tested on: T47D; experiment: Cell cycle arrest in human T47D cells assessed as accumulation at G0/G1 phase at 0.25 to 0.5 uM after 24 hrs by propidium iodide-staining based flow cytometric analysis; type: functional
Summary of the method: (§1)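 Cells were seeded at 5 × 10^5 cells/mL. At 24 h after plating they were treated with increasing concentrations for 24 h, washed in PBS, and fixed in ice-cold 70% ethanol for at least 24 h. They were stained with propidium iodide plus RNase A for 30 min at 37 °C and analysed by flow cytometry for phase distribution.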

[2] = tested on: T47D; experiment: Antitumor activity against human T47D cells xenografted in BALB/c nude mouse assessed as decrease in tumor growth at 15 mg/kg, po administered via gavage after 3 weeks relative to control; type: functional; details: 504 h, read-out: TGI
[3] = biological target: PI3-kinase p110-delta/p85-alpha (Homo sapiens) (UniProt P27986+O00329); experiment: Inhibition of full length recombinant human PI3K p110delta/p85alpha at 1 uM relative to control; type: protein-complex assay
Summary of the method: (§2)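 Eurofins KinaseProfiler panel with compound at a single 1 μM concentration. ATP at the Km of each kinase. Result is % inhibition, mean of two independent experiments.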

[4] = biological target: PI3K p110 beta/p85 alpha (Homo sapiens) (UniProt P27986+P42338); experiment: Inhibition of full length recombinant human PI3K p110beta/p85alpha at 1 uM relative to control; type: protein-complex assay; summary of the method: as §2
[5] = tested on: MCF7; experiment: Growth inhibition of human MCF7 cells after 72 hrs by CCK8 assay; type: functional, cell-based; details: MCF7, 72 h
Summary of the method: (§3)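 Cells were seeded at 2000–3000 per well and grown 24 h in serum-containing medium. They were then exposed to serially diluted compound for 72 h at 37 °C, 5% CO2. CCK8 reagent was added for 1–4 h and absorbance read at 450 nm. Inhibition = (AC − AS)/(AC − Ab) × 100%. IC50 is the average of at least three independent determinations.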

[6] = tested on: MCF7; experiment: Induction of autophagy in human MCF7 cells assessed as increase in LC3-2 level at 0.25 to 0.5 uM after 48 hrs by Western blot analysis; type: functional, cell-based
Summary of the method: (§4)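 Cells were treated for 48 h (2 days) with varying concentrations. Whole-cell lysates were immunoblotted for LC3B-II with β-actin as the internal control. Membranes were blocked in 5% skim milk, incubated with primary antibody overnight at 4 °C, then with peroxidase-conjugated secondary, and developed by ECL.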

[7] = tested on: MCF7; experiment: Induction of autophagy in human MCF7 cells assessed as increase in LC3-2 puncta level after 48 hrs by immunofluorescence staining based microscopic analysis; type: functional, cell-based
[8] = tested on: HeLa; experiment: Induction of autophagy in human HeLa cells assessed as increase in LC3-2 level at 1 to 2 uM after 48 hrs by Western blot analysis; type: functional, cell-based; summary of the method: as §4
[9] = AUC (0 to infinity) in Sprague-Dawley rat at 20 mg/kg, po administered as single dose by HPLC analysis; type: ADME, organism-based; design: dose 20 mg/kg, route oral, time infinity; details: in vivo
Summary of the method: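 Rats fasted overnight, then given one 20 mg/kg dose either iv or po. Blood was collected and centrifuged at once to obtain plasma. Plasma drug levels were measured by HPLC, and PK parameters were derived from the concentration-time data.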

[10] = species: Homo sapiens; experiment: Inhibition of mTORC2 in human MCF7 cells assessed as reduction in AKT phosphorylation at Ser473 residues at 0.25 to 0.5 uM by Western blot analysis; type: cell-based
Summary of the method: (§5)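 Cells treated with the indicated concentrations, then whole-cell lysates immunoblotted. mTORC1 activity read as S6 and 4E-BP1 phosphorylation; mTORC2 activity read as AKT Ser473 phosphorylation. Blocking in 5% skim milk, primary antibodies at 4 °C overnight, peroxidase-conjugated secondary, ECL detection.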

[11] = tested on: SiHa; experiment: Induction of autophagy in human SiHa cells assessed as increase in LC3-2 puncta level after 48 hrs by immunofluorescence staining based microscopic analysis; type: functional, cell-based
Summary of the method: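 Cells seeded on glass coverslips in complete 1640 or DMEM and incubated with inhibitors at different concentrations for 48 h. Fixed in 4% paraformaldehyde, permeabilized with 0.15% Triton X-100, blocked in 4% BSA/PBS for 1 h at room temperature. Anti-LC3B (1:200) overnight, then FITC-conjugated secondary, DAPI nuclear stain. LC3B-II puncta viewed by fluorescence microscopy.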

[12] = biological target: ATR/ATRIP (Homo sapiens) (UniProt Q13535+Q8WXE1); experiment: Inhibition of full length recombinant human ATR /ATRIP at 1 uM relative to control; type: protein-complex assay; summary of the method: as §2
[13] = tested on: Mus musculus; experiment: Down regulation of AKT phosphorylation at Ser473 residues in human T47D cells xenografted in BALB/c nude mouse administered via oral gavage after 3 weeks by hematoxylin and eosine staining based light microscopic assay; type: functional, cell-based
Summary of the method: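 Tumours from the oral 3-week T-47D xenograft study were formalin-fixed, paraffin-embedded and cut into 5 μm sections. Sections were deparaffinized, rehydrated and incubated overnight at 4 °C with phospho-specific primary antibody at 1:100. Biotin secondary was applied for 1 h at room temperature, then ABC-peroxidase/DAB with hematoxylin counterstain. Sections were viewed by light microscopy.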

[14] = tested on: MCF7; experiment: Cell cycle arrest in human MCF7 cells assessed as accumulation at G0/G1 phase at 0.25 to 0.5 uM after 24 hrs by propidium iodide-staining based flow cytometric analysis; type: functional; summary of the method: as §1
[15] = species: Homo sapiens; experiment: Inhibition of mTORC2 in human SiHa cells assessed as reduction in AKT phosphorylation at Ser473 residues at 0.25 to 0.5 uM by Western blot analysis; type: cell-based
Summary of the method: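 Cells exposed to a range of compound concentrations; whole-cell lysates immunoblotted for phospho-AKT (Ser473) as the mTORC2 readout, alongside S6 and 4E-BP1 phosphorylation for mTORC1. Membranes blocked in 5% skim milk, primary antibodies overnight at 4 °C, peroxidase-conjugated anti-mouse or anti-rabbit IgG secondary, ECL detection. Rapamycin as comparator.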

[16] = species: Mus musculus; experiment: Inhibition of full length recombinant mouse PI3K p110alpha/p65alpha at 1 uM relative to control; summary of the method: as §2
[17] = tested on: PI3-kinase p110-alpha/p85-alpha (Homo sapiens), P27986+P42336 [E545K]; experiment: Inhibition of full length recombinant human p85alpha/PI3K p110alpha E545K mutant at 1 uM relative to control; summary of the method: as §2
[18] = biological target: mTOR/FKBP12A/FKBP12B (Homo sapiens, UniProt P42345+P62942+P68106); experiment: Inhibition of full length recombinant human mTOR/FKBP12; type: protein-complex assay
[19] = species: Homo sapiens; experiment: Inhibition of mTORC1 in human SiHa cells assessed as reduction in 4E-BP1 phosphorylation at Thr37/46 residues at 0.25 to 0.5 uM by Western blot analysis; type: cell-based; summary of the method: as §5
[20] = biological target: Serine/threonine-protein kinase mTOR (Homo sapiens, UniProt P42345); experiment: Inhibition of N-terminal FLAG-tagged recombinant human mTOR (1362 to end residues)
[21] = tested on: SiHa; experiment: Growth inhibition of human SiHa cells after 72 hrs by CCK8 assay; type: functional, cell-based; summary of the method: as §3
[22] = species: Mus musculus; experiment: Inhibition of full length recombinant mouse PI3K p85alpha/p110alpha E545K mutant at 1 uM relative to control; summary of the method: as §2
[23] = tested on: PI3-kinase p110-alpha/p85-alpha (Homo sapiens), P27986+P42336 [E542K]; experiment: Inhibition of full length recombinant human p85alpha/PI3K p110alpha E542K mutant at 1 uM relative to control; summary of the method: as §2

Sequence of ATR/ATRIP (Homo sapiens) (Q13535 whole entry, looked up): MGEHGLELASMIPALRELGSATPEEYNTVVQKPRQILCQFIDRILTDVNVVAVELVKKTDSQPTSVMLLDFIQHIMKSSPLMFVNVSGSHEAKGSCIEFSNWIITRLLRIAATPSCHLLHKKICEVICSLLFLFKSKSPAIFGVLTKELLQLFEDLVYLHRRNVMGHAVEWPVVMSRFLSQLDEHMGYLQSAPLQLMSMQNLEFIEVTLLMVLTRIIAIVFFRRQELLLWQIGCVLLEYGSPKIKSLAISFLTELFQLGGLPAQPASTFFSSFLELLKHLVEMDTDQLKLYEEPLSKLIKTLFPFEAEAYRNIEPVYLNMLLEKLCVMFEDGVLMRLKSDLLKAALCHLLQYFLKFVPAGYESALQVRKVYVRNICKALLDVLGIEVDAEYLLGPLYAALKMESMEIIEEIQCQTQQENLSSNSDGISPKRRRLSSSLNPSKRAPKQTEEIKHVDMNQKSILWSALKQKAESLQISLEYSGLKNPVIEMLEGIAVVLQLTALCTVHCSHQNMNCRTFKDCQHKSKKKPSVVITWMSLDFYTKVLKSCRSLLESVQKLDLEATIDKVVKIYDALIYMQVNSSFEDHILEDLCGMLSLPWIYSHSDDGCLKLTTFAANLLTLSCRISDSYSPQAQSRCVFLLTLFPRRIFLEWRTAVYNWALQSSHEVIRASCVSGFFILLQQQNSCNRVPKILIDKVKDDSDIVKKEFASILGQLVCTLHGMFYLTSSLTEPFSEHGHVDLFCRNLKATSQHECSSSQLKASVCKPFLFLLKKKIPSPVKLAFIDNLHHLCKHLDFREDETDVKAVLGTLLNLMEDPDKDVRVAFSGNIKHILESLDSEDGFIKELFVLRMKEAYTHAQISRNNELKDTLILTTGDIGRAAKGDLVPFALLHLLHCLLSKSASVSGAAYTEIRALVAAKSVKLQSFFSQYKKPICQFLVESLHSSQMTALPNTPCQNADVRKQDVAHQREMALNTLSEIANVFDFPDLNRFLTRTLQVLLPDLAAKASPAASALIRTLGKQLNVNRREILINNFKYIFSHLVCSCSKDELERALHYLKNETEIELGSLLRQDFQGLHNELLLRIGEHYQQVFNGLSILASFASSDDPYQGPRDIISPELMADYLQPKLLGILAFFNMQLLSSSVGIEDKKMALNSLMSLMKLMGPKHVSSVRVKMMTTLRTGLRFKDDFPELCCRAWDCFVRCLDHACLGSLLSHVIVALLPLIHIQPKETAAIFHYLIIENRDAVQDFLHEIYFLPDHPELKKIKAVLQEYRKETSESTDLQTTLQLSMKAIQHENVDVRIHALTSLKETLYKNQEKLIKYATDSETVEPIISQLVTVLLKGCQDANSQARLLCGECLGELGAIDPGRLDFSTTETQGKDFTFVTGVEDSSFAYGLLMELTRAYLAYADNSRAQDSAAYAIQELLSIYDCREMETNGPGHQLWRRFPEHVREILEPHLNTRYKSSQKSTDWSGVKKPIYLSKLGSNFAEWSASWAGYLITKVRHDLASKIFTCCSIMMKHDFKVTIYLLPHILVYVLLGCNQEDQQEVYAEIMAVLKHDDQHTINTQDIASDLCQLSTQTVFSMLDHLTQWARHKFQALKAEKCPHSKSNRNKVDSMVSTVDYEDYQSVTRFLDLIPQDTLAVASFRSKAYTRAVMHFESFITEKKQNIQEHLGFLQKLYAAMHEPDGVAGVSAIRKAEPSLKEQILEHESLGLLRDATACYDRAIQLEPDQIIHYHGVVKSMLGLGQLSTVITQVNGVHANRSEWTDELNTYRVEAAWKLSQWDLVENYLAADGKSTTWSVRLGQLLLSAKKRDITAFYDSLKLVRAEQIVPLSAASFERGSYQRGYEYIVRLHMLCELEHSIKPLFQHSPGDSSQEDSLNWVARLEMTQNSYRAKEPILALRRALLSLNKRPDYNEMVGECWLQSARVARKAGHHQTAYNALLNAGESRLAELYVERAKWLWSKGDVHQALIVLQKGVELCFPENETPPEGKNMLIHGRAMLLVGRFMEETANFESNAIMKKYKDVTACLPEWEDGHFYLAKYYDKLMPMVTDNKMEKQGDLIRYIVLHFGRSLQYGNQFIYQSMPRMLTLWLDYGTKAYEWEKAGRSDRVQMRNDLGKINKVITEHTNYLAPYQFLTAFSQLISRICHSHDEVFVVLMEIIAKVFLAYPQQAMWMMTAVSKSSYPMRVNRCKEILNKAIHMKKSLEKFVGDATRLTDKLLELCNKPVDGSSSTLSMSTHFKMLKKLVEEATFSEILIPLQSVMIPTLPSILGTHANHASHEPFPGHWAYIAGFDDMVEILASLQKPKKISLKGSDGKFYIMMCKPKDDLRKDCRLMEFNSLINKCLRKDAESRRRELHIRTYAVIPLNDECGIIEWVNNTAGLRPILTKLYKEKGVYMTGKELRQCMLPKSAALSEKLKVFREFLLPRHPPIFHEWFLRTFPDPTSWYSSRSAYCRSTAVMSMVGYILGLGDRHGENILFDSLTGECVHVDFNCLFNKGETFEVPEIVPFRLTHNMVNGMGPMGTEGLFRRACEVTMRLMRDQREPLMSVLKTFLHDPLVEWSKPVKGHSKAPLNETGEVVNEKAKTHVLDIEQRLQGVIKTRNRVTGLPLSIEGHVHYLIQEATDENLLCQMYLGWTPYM
Sequence of ATR/ATRIP (Homo sapiens) (Q8WXE1 whole entry, looked up): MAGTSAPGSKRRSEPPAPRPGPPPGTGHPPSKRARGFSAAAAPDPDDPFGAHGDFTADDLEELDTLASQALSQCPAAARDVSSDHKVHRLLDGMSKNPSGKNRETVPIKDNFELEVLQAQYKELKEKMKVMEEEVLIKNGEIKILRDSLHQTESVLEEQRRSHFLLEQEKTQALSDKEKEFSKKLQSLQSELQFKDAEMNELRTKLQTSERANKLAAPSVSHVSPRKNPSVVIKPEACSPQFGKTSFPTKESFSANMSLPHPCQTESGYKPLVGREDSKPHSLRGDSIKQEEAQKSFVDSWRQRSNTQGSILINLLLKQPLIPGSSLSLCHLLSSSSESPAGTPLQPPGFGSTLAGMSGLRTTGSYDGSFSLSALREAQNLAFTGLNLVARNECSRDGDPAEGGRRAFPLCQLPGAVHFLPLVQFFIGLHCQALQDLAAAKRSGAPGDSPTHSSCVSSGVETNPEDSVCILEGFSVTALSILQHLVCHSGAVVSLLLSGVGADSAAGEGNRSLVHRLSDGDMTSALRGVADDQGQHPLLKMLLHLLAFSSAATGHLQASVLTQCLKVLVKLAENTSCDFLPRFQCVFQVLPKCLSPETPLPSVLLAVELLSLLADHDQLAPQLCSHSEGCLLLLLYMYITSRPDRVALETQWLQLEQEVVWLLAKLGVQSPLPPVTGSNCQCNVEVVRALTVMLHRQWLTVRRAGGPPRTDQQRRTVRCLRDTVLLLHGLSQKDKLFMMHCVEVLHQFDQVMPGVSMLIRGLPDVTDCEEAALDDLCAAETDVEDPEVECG
Sequence of mTOR/FKBP12A/FKBP12B (P62942 2-108 limits assumed, other chains not shown): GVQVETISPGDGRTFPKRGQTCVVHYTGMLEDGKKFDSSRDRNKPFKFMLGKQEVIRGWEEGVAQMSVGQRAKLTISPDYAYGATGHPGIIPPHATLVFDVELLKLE
Sequence of mTOR/FKBP12A/FKBP12B (P68106 whole entry, other chains not shown): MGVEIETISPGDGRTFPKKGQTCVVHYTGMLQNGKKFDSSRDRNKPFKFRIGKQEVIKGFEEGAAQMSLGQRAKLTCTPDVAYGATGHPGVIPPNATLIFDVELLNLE

inhibition [3]: 9% | inhibition [4]: 7% | IC50 [5]: 0.103 µM | AUC(0-inf) [9]: 2850 ng·h/mL | inhibition [12]: 24% | inhibition [16]: 9% | inhibition [17]: 13% | IC50 [18]: 0.008 µM | IC50 [20]: 0.007 µM | inhibition [22]: 9% | inhibition [23]: 11%
SMILES: N#CCN1CCC(n2c(=O)cnc3cnc4ccc(-c5ccc(N)nc5)cc4c32)CC1
Activity [1]: Active | inhibition in vivo at 15 mg/kg [2]: 63.2% | Activity [6]: Active | Activity [7]: Dose-dependent effect | Activity [8]: Active | inhibition [10]: Active | Activity [11]: Dose-dependent effect | Activity [13]: Dose-dependent effect | Activity [14]: Active | inhibition [15]: Active | inhibition [19]: Active | IC50 [21]: 0.11 µM
